Measured values from ChEMBL document CHEMBL1142492 (J Med Chem, 2008).

How the values were obtained:
[1] = target: Serine/threonine-protein kinase pim-3 (Homo sapiens) (UniProt Q86V86); test: Inhibition of PIM3 at 3 uM
[2] = target: cAMP-dependent protein kinase catalytic subunit beta (Homo sapiens) (UniProt P22694); test: Inhibition of PKAC-beta at 3 uM
[3] = target: Serine/threonine-protein kinase TAO3 (Homo sapiens) (UniProt Q9H2K8); test: Inhibition of TAOK3 at 3 uM
[4] = target: Dual specificity testis-specific protein kinase 1 (Homo sapiens) (UniProt Q15569); test: Inhibition of TESK1 at 3 uM
[5] = target: TGF-beta receptor type-2 (Homo sapiens) (UniProt P37173); test: Inhibition of TGFBR2 at 3 uM
TGF-beta receptor type-2 (Homo sapiens), sequence (P37173 whole entry): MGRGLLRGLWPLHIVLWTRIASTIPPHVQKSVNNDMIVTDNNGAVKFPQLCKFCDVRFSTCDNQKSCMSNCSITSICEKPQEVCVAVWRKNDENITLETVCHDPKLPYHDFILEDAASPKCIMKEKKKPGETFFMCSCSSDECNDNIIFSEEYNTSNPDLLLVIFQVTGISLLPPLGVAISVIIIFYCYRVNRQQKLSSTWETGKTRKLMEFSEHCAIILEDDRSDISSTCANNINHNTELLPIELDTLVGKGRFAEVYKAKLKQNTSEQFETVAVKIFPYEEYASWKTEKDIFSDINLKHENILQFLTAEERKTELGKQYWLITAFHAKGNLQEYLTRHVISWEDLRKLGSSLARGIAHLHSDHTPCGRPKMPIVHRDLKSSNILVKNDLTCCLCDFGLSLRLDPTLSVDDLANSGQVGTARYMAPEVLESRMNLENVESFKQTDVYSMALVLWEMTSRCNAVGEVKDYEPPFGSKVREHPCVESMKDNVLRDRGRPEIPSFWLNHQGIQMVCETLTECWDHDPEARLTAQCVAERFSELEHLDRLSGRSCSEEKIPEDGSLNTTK

[6] = target: Serine/threonine-protein kinase LATS2 (Homo sapiens) (UniProt Q9NRM7); test: Inhibition of LATS2 at 3 uM
[7] = target: Vascular endothelial growth factor receptor 1 (Homo sapiens) (UniProt P17948); test: Inhibition of FLT1 at 3 uM
In short: (§1)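 Single-concentration kinase panel scoring: each value is the percentage of enzyme activity remaining relative to a DMSO-only control. An activity statistically indistinct from DMSO control was scored "no hit".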

[8] = target: Glycogen synthase kinase-3 beta (Homo sapiens) (UniProt P49841); test: Inhibition of GSK3B at 3 uM
Glycogen synthase kinase-3 beta (Homo sapiens), sequence (P49841 whole entry, looked up): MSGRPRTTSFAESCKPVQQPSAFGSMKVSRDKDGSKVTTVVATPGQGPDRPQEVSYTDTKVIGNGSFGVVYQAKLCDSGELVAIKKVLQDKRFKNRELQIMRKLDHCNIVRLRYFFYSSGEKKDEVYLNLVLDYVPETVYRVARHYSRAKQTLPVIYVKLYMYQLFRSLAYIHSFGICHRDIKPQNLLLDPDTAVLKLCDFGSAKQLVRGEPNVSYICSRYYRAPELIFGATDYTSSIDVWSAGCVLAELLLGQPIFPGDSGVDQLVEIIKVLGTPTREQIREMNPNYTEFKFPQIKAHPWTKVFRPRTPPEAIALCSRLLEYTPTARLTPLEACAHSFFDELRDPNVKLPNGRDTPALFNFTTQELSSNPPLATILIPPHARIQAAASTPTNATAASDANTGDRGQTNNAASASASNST

[9] = target: Inhibitor of nuclear factor kappa-B kinase subunit alpha (Homo sapiens) (UniProt O15111); test: Inhibition of IKK-alpha at 3 uM
[10] = target: Mitogen-activated protein kinase kinase kinase kinase 4 (Homo sapiens) (UniProt O95819); test: Inhibition of MAP4K4 at 3 uM
[11] = target: Serine/threonine-protein kinase MARK2 (Homo sapiens) (UniProt Q7KZI7); test: Inhibition of MARK2 at 3 uM
Serine/threonine-protein kinase MARK2 (Homo sapiens), sequence (Q7KZI7 whole entry): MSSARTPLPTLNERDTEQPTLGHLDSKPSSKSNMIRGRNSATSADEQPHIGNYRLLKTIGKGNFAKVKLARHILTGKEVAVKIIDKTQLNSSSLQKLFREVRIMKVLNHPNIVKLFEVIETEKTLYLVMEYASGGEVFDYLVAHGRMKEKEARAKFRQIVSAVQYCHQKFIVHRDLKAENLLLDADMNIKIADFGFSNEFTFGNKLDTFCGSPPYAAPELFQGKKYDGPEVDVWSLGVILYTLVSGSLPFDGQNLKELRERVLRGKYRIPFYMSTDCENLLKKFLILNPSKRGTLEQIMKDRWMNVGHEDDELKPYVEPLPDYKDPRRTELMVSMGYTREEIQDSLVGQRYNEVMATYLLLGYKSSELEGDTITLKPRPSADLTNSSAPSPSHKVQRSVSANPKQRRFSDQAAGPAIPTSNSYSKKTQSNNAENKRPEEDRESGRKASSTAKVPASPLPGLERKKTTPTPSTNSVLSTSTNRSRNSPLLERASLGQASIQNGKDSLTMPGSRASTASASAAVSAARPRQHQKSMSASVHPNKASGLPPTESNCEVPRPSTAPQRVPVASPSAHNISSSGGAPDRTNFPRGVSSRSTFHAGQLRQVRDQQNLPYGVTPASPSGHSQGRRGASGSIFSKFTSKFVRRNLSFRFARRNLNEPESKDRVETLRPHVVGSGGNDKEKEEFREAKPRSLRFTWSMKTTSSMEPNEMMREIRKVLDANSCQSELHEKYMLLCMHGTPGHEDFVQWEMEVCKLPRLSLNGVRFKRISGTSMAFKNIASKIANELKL

[12] = target: Dual specificity mitogen-activated protein kinase kinase 6 (Homo sapiens) (UniProt P52564); test: Inhibition of MEK6 at 3 uM
[13] = target: Myosin light chain kinase, smooth muscle (Homo sapiens) (UniProt Q15746); test: Inhibition of MLCK at 3 uM
[14] = target: Mitogen-activated protein kinase kinase kinase 10 (Homo sapiens) (UniProt Q02779); test: Inhibition of MLK2 at 3 uM
[15] = target: Serine/threonine-protein kinase 4 (Homo sapiens) (UniProt Q13043); test: Inhibition of MST1 at 3 uM
[16] = target: Cyclin-dependent kinase 16 (Homo sapiens) (UniProt Q00536); test: Inhibition of PCTK1 at 3 uM
[17] = target: Protein kinase C theta type (Homo sapiens) (UniProt Q04759); test: Inhibition of PRKCQ at 3 uM
[18] = target: cGMP-dependent protein kinase 1 (Homo sapiens) (UniProt Q13976); test: Inhibition of PRKG1 at 3 uM
cGMP-dependent protein kinase 1 (Homo sapiens), sequence (Q13976 whole entry): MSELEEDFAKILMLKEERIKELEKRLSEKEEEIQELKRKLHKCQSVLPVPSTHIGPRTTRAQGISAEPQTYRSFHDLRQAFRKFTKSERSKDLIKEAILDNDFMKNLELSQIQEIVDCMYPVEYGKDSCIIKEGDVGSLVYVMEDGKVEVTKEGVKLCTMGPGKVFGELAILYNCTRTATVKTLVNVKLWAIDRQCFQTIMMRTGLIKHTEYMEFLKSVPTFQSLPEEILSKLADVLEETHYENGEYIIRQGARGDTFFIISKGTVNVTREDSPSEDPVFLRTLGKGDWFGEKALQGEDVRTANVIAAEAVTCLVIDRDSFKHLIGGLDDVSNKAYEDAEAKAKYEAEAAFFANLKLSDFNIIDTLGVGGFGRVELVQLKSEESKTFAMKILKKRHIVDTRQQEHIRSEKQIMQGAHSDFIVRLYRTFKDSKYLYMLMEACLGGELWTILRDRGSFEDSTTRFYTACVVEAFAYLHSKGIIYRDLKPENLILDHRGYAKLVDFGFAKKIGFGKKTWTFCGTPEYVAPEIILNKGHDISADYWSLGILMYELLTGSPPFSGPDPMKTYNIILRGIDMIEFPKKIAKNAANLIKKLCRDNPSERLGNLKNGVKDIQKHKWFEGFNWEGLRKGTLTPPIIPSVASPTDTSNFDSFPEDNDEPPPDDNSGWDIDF

[19] = tested on: Proto-oncogene tyrosine-protein kinase receptor Ret (Homo sapiens), P07949 [V804M]; test: Inhibition of RET V804M mutant at 3 uM
[20] = target: Phosphorylase b kinase gamma catalytic chain, skeletal muscle/heart isoform (Homo sapiens) (UniProt Q16816); test: Inhibition of PHKG1 at 3 uM
Phosphorylase b kinase gamma catalytic chain, skeletal muscle/heart isoform (Homo sapiens), sequence (Q16816 whole entry, looked up, canonical isoform): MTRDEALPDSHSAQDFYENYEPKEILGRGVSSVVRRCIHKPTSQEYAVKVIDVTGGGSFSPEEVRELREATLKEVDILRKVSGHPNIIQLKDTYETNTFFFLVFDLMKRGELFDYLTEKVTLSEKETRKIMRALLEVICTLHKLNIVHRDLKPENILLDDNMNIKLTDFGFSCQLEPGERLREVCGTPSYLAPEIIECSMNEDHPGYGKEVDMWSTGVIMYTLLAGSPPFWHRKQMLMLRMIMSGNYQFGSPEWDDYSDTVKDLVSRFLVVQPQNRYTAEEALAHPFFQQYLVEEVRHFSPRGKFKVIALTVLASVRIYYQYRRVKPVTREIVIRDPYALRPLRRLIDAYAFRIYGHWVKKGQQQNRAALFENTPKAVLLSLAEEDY

[21] = target: Phosphorylase b kinase gamma catalytic chain, liver/testis isoform (Homo sapiens) (UniProt P15735); test: Inhibition of PHKG2 at 3 uM
[22] = target: Wee1-like protein kinase (Homo sapiens) (UniProt P30291); test: Inhibition of WEE1 at 3 uM
[23] = Inhibition of myosin light chain bisphosphorylation in rat A7r5 cells after 1 hr
[24] = target: Gamma-aminobutyric acid receptor subunit alpha-1 (Rattus norvegicus) (UniProt P62813); test: Displacement of muscimol from rat GABAA1 receptor at 3 uM
Gamma-aminobutyric acid receptor subunit alpha-1 (Rattus norvegicus), sequence (P62813 whole entry): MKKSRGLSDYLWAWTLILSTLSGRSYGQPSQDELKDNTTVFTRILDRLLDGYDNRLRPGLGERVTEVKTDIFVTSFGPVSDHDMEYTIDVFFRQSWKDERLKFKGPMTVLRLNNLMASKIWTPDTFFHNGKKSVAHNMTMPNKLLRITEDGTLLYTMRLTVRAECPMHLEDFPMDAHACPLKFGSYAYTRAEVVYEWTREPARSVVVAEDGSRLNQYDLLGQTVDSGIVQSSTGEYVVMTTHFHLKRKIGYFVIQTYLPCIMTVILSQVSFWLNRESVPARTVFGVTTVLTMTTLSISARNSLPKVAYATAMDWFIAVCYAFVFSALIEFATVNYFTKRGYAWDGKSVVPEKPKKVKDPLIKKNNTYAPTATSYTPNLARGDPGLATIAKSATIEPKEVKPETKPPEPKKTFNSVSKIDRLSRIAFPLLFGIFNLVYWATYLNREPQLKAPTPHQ
In short: (§2)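 Counter-screen binding/enzyme panel at single 3 μM, n=2; results as percent inhibition. Species per target as listed (rat NMDA, GABAA sites; human receptors, transporters; rabbit ACE).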

[25] = target: Histamine H1 receptor (Homo sapiens) (UniProt P35367); test: Inhibition of human histamine H1 receptor at 3 uM
Histamine H1 receptor (Homo sapiens), sequence (P35367 whole entry): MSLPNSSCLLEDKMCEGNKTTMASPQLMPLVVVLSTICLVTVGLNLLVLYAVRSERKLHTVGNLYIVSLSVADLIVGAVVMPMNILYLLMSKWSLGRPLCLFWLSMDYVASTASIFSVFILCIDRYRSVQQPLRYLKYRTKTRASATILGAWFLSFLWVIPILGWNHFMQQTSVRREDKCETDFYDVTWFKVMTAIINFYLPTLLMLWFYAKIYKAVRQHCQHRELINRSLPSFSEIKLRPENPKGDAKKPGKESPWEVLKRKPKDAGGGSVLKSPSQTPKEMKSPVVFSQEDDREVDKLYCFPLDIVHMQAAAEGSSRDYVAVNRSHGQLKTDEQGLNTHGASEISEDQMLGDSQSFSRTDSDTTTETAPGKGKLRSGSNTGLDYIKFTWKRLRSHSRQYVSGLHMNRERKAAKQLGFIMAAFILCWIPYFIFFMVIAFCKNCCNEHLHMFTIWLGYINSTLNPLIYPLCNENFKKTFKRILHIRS

[26] = target: Neuropeptide Y receptor type 1 (Homo sapiens) (UniProt P25929); test: Inhibition of human neuropeptide Y Y1 receptor at 3 uM; in short: as §2
[27] = target: Acetylcholine receptor subunit alpha (Homo sapiens) (UniProt P02708); test: Displacement of bungarotoxin from human nAChR alpha1 receptor at 3 uM
In short: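 Counter-screen of human nicotinic α1 receptor binding, assayed by bungarotoxin displacement.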

[28] = target: Delta-type opioid receptor (Homo sapiens) (UniProt P41143); test: Inhibition of human delta opioid receptor at 3 uM; in short: as §2
hERG (KCNH2) = hERG (KCNH2) (Homo sapiens, UniProt Q12809); test: Inhibition of human ERG at 3 uM; in short: as §2
[29] = target: Tyrosine-protein kinase ABL1 (Homo sapiens) (UniProt P00519); test: Inhibition of ABL1 at 3 uM
[30] = tested on: Tyrosine-protein kinase ABL1 (Homo sapiens), P00519 [Q252H]; test: Inhibition of ABL1 Q252H mutant at 3 uM
[31] = target: Cyclin-dependent kinase 7 (Homo sapiens) (UniProt P50613); test: Inhibition of CDK7 at 3 uM
Cyclin-dependent kinase 7 (Homo sapiens), sequence (P50613 whole entry): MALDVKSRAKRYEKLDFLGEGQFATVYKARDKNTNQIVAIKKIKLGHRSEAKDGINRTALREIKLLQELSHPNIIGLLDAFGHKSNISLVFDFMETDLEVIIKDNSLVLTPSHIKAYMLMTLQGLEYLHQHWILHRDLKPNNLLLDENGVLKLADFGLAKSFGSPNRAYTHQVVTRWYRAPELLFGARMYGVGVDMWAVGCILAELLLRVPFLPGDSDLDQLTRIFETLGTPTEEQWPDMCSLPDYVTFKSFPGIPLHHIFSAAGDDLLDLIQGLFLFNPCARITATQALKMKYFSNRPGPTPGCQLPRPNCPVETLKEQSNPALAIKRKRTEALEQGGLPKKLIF

[32] = target: Cyclin-dependent kinase 8 (Homo sapiens) (UniProt P49336); test: Inhibition of CDK8 at 3 uM
Cyclin-dependent kinase 8 (Homo sapiens), sequence (P49336 whole entry): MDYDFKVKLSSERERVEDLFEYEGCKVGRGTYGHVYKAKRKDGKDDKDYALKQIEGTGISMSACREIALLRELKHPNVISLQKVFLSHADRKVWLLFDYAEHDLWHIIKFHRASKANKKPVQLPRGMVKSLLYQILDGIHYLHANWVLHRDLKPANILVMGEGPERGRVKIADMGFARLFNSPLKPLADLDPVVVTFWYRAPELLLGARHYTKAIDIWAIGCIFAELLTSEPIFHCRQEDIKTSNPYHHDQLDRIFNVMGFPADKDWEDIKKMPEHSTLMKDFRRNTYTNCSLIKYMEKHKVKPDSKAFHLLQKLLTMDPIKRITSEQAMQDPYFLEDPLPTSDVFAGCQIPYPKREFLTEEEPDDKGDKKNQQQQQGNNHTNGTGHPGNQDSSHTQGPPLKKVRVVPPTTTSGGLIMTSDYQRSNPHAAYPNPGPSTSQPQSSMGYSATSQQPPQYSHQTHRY

[33] = target: Activin receptor type-1-like (Homo sapiens) (UniProt P37023); test: Inhibition of ACVRL1 at 3 uM
[34] = target: RAC-alpha serine/threonine-protein kinase (Homo sapiens, UniProt P31749); test: Inhibition of AKT1 at 3 uM
[35] = target: ALK tyrosine kinase receptor (Homo sapiens) (UniProt Q9UM73); test: Inhibition of ALK at 3 uM
[36] = target: Casein kinase I isoform alpha-like (Homo sapiens) (UniProt Q8N752); test: Inhibition of CSNK1A1L at 3 uM
Casein kinase I isoform alpha-like (Homo sapiens), sequence (Q8N752 whole entry, canonical isoform): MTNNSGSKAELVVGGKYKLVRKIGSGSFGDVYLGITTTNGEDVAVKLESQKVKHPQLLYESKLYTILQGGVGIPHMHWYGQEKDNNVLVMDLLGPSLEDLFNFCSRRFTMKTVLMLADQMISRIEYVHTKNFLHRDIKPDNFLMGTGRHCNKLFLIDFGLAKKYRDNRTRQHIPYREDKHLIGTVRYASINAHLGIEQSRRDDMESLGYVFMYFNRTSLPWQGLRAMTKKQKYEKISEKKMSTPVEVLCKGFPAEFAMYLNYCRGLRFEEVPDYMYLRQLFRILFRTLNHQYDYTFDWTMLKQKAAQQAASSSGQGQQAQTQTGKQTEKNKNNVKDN

[37] = target: Serine/threonine-protein kinase MRCK gamma (Homo sapiens) (UniProt Q6DT37); test: Inhibition of DMPK2 at 3 uM
[38] = target: Calcium/calmodulin-dependent protein kinase type 1D (Homo sapiens) (UniProt Q8IU85); test: Inhibition of CAMK1D at 3 uM
[39] = target: Calcium/calmodulin-dependent protein kinase type IV (Homo sapiens) (UniProt Q16566); test: Inhibition of CAMK4 at 3 uM
[40] = target: Receptor tyrosine-protein kinase erbB-4 (Homo sapiens) (UniProt Q15303); test: Inhibition of ERBB4 at 3 uM; in short: as §1
[41] = tested on: Epidermal growth factor receptor (Homo sapiens), P00533 [G719S]; test: Inhibition of EGFR G719S mutant at 3 uM; format: protein assay
[42] = target: Epidermal growth factor receptor (Homo sapiens) (UniProt P04626+P00533+Q15303+P21860); test: Inhibition of EGFR L747-E749del,A750P mutant at 3 uM; format: protein assay
Homo sapiens = species on record: Homo sapiens; settings: 3 uM
Rattus norvegicus = species on record: Rattus norvegicus; settings: 3 uM

CN(C)CCOc1cc(-c2cn[nH]c2)ccc1NC(=O)C1COc2ccccc2O1 (stereo not given) [SR-3677]
inhibition [1]: < 10% | inhibition [2]: < 10% | inhibition [3]: < 10% | inhibition [4]: < 10% | inhibition [5]: < 10% | inhibition [6]: 88% | inhibition [7]: < 10% | inhibition [8]: < 10% | inhibition [9]: < 10% | inhibition [10]: < 10% | inhibition [11]: < 10% | inhibition [12]: < 10% | inhibition [13]: < 10% | inhibition [14]: < 10% | inhibition [15]: < 10% | inhibition [16]: < 10% | inhibition [17]: < 10% | inhibition [18]: < 10% | inhibition [19]: < 10% | inhibition [20]: < 10% | inhibition [21]: < 10% | inhibition [22]: < 10% | IC50 [23]: 3.5 nM | inhibition [24]: 5% | inhibition [25]: 7% | inhibition [26]: -8% | inhibition [27]: 7% | inhibition [28]: -9% | inhibition at 3 µM (hERG (KCNH2)): 31% | inhibition [29]: < 10% | inhibition [30]: < 10% | inhibition [31]: < 10% | inhibition [32]: < 10% | inhibition [33]: < 10% | inhibition [34]: < 10% | inhibition [35]: < 10% | inhibition [36]: < 10% | inhibition [37]: < 10% | inhibition [38]: < 10% | inhibition [39]: < 10% | inhibition [40]: < 10% | inhibition [41]: < 10% | inhibition [42]: < 10% | inhibition (Homo sapiens): 4% | inhibition (Rattus norvegicus): 14%
